Measurements reported in publication PMC2635573 (Molecular pharmacology, 2008).
Where two headings read alike, the source gives them in different places. Non-standard residues stand in square brackets, D forms with d. Residues, ends and D or L forms follow the SMILES beside them. *: point of attachment. X1 = COC1=CC(=O)N(C(=O)[C@@H](O*)C(C)C)[C@H]1Cc1ccccc1; NMe2Val = CC(C)[C@@H](C(=O)*)N(C)C; NMeV = CN[C@H](C(=O)O)C(C)C; Cbz = O=C(OCc1ccccc1)*; NHtBu = CC(C)(C)N*

Key:
[1] = test system: CCRF-CEM leukemia cells; test: cells; assay type: cell-based, human; details: for -fold difference in IC50 (+ BCPP versus − BCPP) / IC50: 24 h; for IC50: read-out: IC50 − BCPP
[2] = molecular target: purified bovine brain tubulin (Bos taurus, UniProt P81947+Q6B856); test: Inhibition of tubulin assembly; assay type: biochemical
purified bovine brain tubulin, sequence (P81947 whole entry): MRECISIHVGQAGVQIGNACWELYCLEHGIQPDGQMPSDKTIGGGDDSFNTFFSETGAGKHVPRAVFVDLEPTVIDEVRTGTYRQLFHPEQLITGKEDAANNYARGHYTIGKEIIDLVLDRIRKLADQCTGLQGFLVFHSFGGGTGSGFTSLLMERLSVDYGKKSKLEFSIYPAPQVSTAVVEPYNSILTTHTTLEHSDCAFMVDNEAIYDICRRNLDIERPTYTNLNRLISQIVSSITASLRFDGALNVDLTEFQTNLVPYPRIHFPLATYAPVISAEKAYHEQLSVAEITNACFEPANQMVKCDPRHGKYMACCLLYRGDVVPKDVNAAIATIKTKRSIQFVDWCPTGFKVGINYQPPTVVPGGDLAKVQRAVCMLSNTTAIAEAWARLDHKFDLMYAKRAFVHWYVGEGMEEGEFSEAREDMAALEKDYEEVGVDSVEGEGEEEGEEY
purified bovine brain tubulin, sequence (Q6B856 whole entry): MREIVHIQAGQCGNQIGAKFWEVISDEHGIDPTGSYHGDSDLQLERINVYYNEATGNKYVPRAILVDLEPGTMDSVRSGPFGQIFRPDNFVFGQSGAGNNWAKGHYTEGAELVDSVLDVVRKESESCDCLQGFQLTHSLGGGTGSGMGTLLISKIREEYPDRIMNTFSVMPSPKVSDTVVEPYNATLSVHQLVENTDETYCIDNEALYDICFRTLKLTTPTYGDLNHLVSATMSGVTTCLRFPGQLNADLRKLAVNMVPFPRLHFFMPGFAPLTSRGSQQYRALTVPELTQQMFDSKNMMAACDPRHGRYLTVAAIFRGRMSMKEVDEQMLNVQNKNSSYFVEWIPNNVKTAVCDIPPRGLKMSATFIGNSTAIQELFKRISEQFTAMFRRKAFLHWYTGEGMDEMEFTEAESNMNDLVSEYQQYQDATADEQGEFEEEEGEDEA

[3] = test system: Burkitt lymphoma CA46 cells; test: Inhibition of growth of CA46 cells; assay type: cell-based, human
Method in brief: (§1)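 Suspension lines were grown in RPMI 1640 with 5% fetal bovine serum (10% for CA46) at 37°C in humidified 5% CO₂. Test compound was added in DMSO (0.1% final) at varying concentrations. Growth was measured as cell number with a particle counter, and the IC₅₀ was derived from it.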

[4] = test system: P-glycoprotein; details: ref Aherne et al., 1996; cited from earlier work
[5] = test system: MOLT-4 cells; test: [^3H]Tasidotin uptake and metabolism, MOLT-4 cells; assay type: in vitro ADME, human; details: 0.1 μM [^3H]tasidotin, 16 h
Method in brief: (§2)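 Log-phase cells at ~10⁶ cells/ml were given 0.1 μM [³H]test compound for 16 h (CA46 also 5 min). Cells were centrifuged, washed twice in PBS pH 7.2 and sonicated in water. Extracts were boiled 5 min, clarified, and precipitated with 3 volumes of ethanol. Radiolabel and protein were measured in supernatants and pellets. Supernatants in 0.1% TFA were run on C18 HPLC (10–60% acetonitrile, 10 min, 40°C) with in-line radioactivity detection and peak areas. Pellet label was taken as protein-incorporated proline.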

[6] = test system: CCRF-CEM cells; test: Inhibition of cell growth, CCRF-CEM cells; assay type: cell-based, human; details: mean ± S.D.
Method in brief: as §1

[7] = test system: HL-60 (TB) cells
[8] = test system: K-562 cells; test: Inhibition of cell growth, K-562 cells; assay type: cell-based, human; details: mean ± S.D.
Method in brief: as §1

[9] = test system: K-562 cells; test: [^3H]Tasidotin uptake and metabolism, K-562 cells; assay type: in vitro ADME, human; details: 0.1 μM [^3H]tasidotin, 16 h
Method in brief: as §2

[10] = test system: CA46, K-562, MOLT-4, and RPMI-8226; details: less sensitive cell lines, 0.1 μM [^3H]tasidotin, 16 h
[11] = test system: MOLT-4 cells; test: Inhibition of cell growth, MOLT-4 cells; assay type: cell-based, human; details: mean ± S.D.
Method in brief: as §1

[12] = test system: NCI/ADR-RES; details: multidrug resistant, P-glycoprotein expressing
[13] = test system: RPMI-8226 cells; test: [^3H]Tasidotin uptake and metabolism, RPMI-8226 cells; assay type: in vitro ADME, human; details: 0.1 μM [^3H]tasidotin, 16 h
Method in brief: as §2

[14] = test system: SR cells; test: [^3H]Tasidotin uptake and metabolism, SR cells; assay type: in vitro ADME, human; details: 0.1 μM [^3H]tasidotin, 16 h
Method in brief: as §2

[15] = test system: RPMI-8226 cells; test: Inhibition of cell growth, RPMI-8226 cells; assay type: cell-based, human; details: mean ± S.D.
Method in brief: as §1

[16] = test system: SR cells; test: Inhibition of cell growth, SR cells; assay type: cell-based, human; details: mean ± S.D.
Method in brief: as §1

[17] = test system: MDA-MB-435 line
[18] = test system: SR, CCRF-CEM, and HL-60 (TB)
[19] = test system: CA46 Burkitt lymphoma cells; test: [^3H]Tasidotin uptake and metabolism, CA46 cells; assay type: in vitro ADME, human; details: 0.1 μM [^3H]tasidotin
[20] = test system: CCRF-CEM cells; test: [^3H]Tasidotin uptake and metabolism, CCRF-CEM cells; assay type: in vitro ADME, human; details: 0.1 μM [^3H]tasidotin, 16 h
Method in brief: as §2

[21] = test system: SR, CCRF-CEM, and HL-60 (TB); remark: listed apart in the source
[22] = test system: HS 578-T line
[23] = test system: CA46, K-562, MOLT-4, and RPMI-8226
[24] = test system: HL-60 (TB) cells; remark: listed apart in the source
[25] = read-out: IC50 Growth of CA46 Cells, 48-h incubation at 37°C, increase in cell number
[26] = 16 h, % of supernatant radiolabel

O=C[C@@H]1CCCN1C(=O)[C@@H]1CCCN1C(=O)OCc1ccccc1 [BCPP, N-benzyloxycarbonylprolylprolinal] (Cbz-Pro-Pro-aldehyde)
Effect of BCPP itself on the growth of the cells ([1]; CCRF-CEM cells, 12.5 μM BCPP): negligible effects

COc1ccc(/C=C\c2cc(OC)c(OC)c(OC)c2)cc1O [Combretastatin A-4]
Effect of BCPP on the inhibition of CCRF-CEM cell growth by the drug ([1]; CCRF-CEM cells, 12.5 μM BCPP): no effect | -fold difference in IC50 (+ BCPP versus − BCPP) ([1]; CCRF-CEM cells, 12.5 μM BCPP): 0.8 -fold | IC50 ([1]; Homo sapiens, CCRF-CEM): 2.3 ± 0.3 nM

CC[C@H](C)[C@@H]([C@@H](CC(=O)N1CCC[C@H]1[C@H](OC)[C@@H](C)C(=O)N[C@@H](Cc1ccccc1)c1nccs1)OC)N(C)C(=O)[C@@H](NC(=O)[C@H](C(C)C)N(C)C)C(C)C [Dolastatin 10, reference compound]
IC50 [2]: 800 ± 100 nM | IC50 [3, 25]: 0.03 nM

COC1=CC(=O)N(C(=O)[C@@H](OC(=O)[C@@H]2CCCN2C(=O)[C@@H]2CCCN2C(=O)[C@H](C(C)C)N(C)C(=O)[C@@H](NC(=O)[C@H](C(C)C)N(C)C)C(C)C)C(C)C)[C@H]1Cc1ccccc1 [Dolastatin 15, reference compound] (NMe2Val-V[NMeV]PP-X1)
IC50 [2]: 5600 ± 900 nM | P-glycoprotein substrate [4]: P-glycoprotein substrate | IC50 [3, 25]: 3 nM

CN(Cc1cnc2nc(N)nc(N)c2n1)c1ccc(C(=O)N[C@@H](CCC(=O)O)C(=O)O)cc1 [Methotrexate]
Effect of BCPP on the inhibition of CCRF-CEM cell growth by the drug ([1]; CCRF-CEM cells, 12.5 μM BCPP): no effect | -fold difference in IC50 (+ BCPP versus − BCPP) ([1]; CCRF-CEM cells, 12.5 μM BCPP): 1.1 -fold | IC50 ([1]; Homo sapiens, CCRF-CEM): 7.3 ± 0.8 nM

CC(C)[C@H](NC(=O)[C@H](C(C)C)N(C)C)C(=O)N(C)[C@H](C(=O)N1CCC[C@H]1C(=O)N1CCC[C@H]1C(=O)NC(C)(C)C)C(C)C [Tasidotin] (NMe2Val-V[NMeV]PP-NHtBu)
IC50 [2]: 10000 ± 400 nM | Fold less active as inhibitor of tubulin assembly than dolastatin 10 ([2]; ratio of tubulin assembly IC50 values): more than 12 -fold | Free Proline in Supernatant [5]: 3.5 fmol / μg cell protein | Proline from Pellets [5]: 7.0 fmol / μg cell protein | Total Proline in Supernatant (All Forms) [5]: 46 ± 7% | Total Tasidotin-Derived Proline (Total Tasidotin Uptake) [5]: 13 ± 3 fmol / μg cell protein | Free Proline in Supernatant ([5]; % of supernatant radiolabel): 59% | Proline in P5 in Supernatant ([5]; % of supernatant radiolabel): 41 ± 9% | IC50 [6]: 30 ± 7 nM | Proline from Pellets [7]: 12.4 fmol / μg cell protein | Total Proline in Supernatant (All Forms) [7]: 54 ± 10% | Total Tasidotin-Derived Proline (Total Tasidotin Uptake) [7]: 27 ± 3 fmol / μg cell protein | IC50 [8]: 230 ± 30 nM | Free Proline in Supernatant [9]: 4.2 fmol / μg cell protein | Proline from Pellets [9]: 9.0 fmol / μg cell protein | Total Proline in Supernatant (All Forms) [9]: 42 ± 9% | Total Tasidotin-Derived Proline (Total Tasidotin Uptake) [9]: 15.5 ± 2 fmol / μg cell protein | Free Proline in Supernatant ([9]; % of supernatant radiolabel): 64% | Proline in P5 in Supernatant ([9]; % of supernatant radiolabel): 36 ± 6% | Share of total uptake as P5, average [10]: 16% | Share of total uptake as proline, average [10]: 84% | Total uptake, average [10]: 12 fmol/μg of cell protein | IC50 [11]: 230 ± 30 nM | IC50 [12]: > 1000 nM | Free Proline in Supernatant [13]: 1.6 fmol / μg cell protein | Proline from Pellets [13]: 5.8 fmol / μg cell protein | Total Proline in Supernatant (All Forms) [13]: 31 ± 5% | Total Tasidotin-Derived Proline (Total Tasidotin Uptake) [13]: 8.4 ± 3 fmol / μg cell protein | Free Proline in Supernatant ([13]; % of supernatant radiolabel): 61% | Proline in P5 in Supernatant ([13]; % of supernatant radiolabel): 39 ± 5% | Free Proline in Supernatant [14]: 5.0 fmol / μg cell protein | Proline from Pellets [14]: 9.8 fmol / μg cell protein | Total Proline in Supernatant (All Forms) [14]: 51 ± 9% | Total Tasidotin-Derived Proline (Total Tasidotin Uptake) [14]: 20 ± 5 fmol / μg cell protein | Free Proline in Supernatant ([14]; % of supernatant radiolabel): 49% | Proline in P5 in Supernatant ([14]; % of supernatant radiolabel): 51 ± 7% | IC50 [15]: 300 ± 20 nM | IC50 [16]: 20 ± 1 nM | IC50 [17]: 4 nM | IC50 [18]: 20 to 36 nM | -fold difference in IC50 (+ BCPP versus − BCPP) ([1]; CCRF-CEM cells, 12.5 μM BCPP): 30 -fold | IC50 ([1]; CCRF-CEM cells, without BCPP, cell number): 40 ± 10 nM | IC50 ([3]; CA46 cells (Table 2), mean ± S.D.): 100 ± 5 nM | IC50 [3, 25]: 100 ± 5 nM | Soluble intracellular radiolabel remaining as tasidotin ([19]; 5 min): Approximately 48% | Soluble intracellular radiolabel with the mobility of P5 ([19]; 5 min): approximately 17% | Soluble radiolabel that had undergone further metabolism (unbound proline peak) ([19]; 5 min): approximately 35% | Free Proline in Supernatant ([19]; 16 h): 2.8 fmol / μg cell protein | Proline from Pellets ([19]; 16 h): 7.1 fmol / μg cell protein | Total Proline in Supernatant (All Forms) ([19]; 16 h): 41 ± 1% | Total Tasidotin-Derived Proline (Total Tasidotin Uptake) ([19]; 16 h): 12 ± 0.6 fmol / μg cell protein | Free Proline in Supernatant [19, 26]: 58% | Proline in P5 in Supernatant [19, 26]: 42 ± 10% | Radiolabel in the unbound proline peak ([19]; 96 h): approximately 38% | Radiolabel remaining as tasidotin ([19]; 96 h): approximately 6% | Total radiolabel with the mobility of P5 ([19]; 96 h): approximately 56% | Free Proline in Supernatant [20]: 11.5 fmol / μg cell protein | Total Proline in Supernatant (All Forms) [20]: 52 ± 4% | Total Tasidotin-Derived Proline (Total Tasidotin Uptake) [20]: 24 ± 9 fmol / μg cell protein | Free Proline in Supernatant ([20]; % of supernatant radiolabel): 48% | Proline in P5 in Supernatant ([20]; % of supernatant radiolabel): 62 ± 10% | Intracellular P5 [21]: 5.2-7.7 fmol/μg cell protein | Share of total uptake as P5, average [21]: 29% | Share of total uptake as proline, average [21]: 71% | IC50 [22]: 200 nM | IC50 [23]: 100 to 300 nM | IC50 [24]: 36 ± 6 nM
